Experimental data reported in paper PMC4361317 (Nuclear medicine and biology, 2014).
Entries after “also recorded” stand apart in the source; their conditions may differ. Where a SMILES comes first, the peptide text is derived from it. Bridges are numbered along the chain shown (N, C = ends). [ ]: non-standard residue; d: D form. Aoc = NCCCCCCCC(=O)O

Tests used:
MC1 receptor = MC1 receptor (Homo sapiens, UniProt Q01726); assay: In vitro competitive binding, MC1 receptor, M21 human melanoma cells, ^125I-
Summary of the method: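 Intact M21 cells (1.5×10^5/well) were incubated for 2 h at 37 °C with ~30,000 cpm 125I-(Tyr2)-NDP-MSH plus 10−12 to 10−5 M test compound. Medium was MEM with 25 mM HEPES pH 7.4, 0.2% BSA and 0.3 mM 1,10-phenanthroline. Cells were rinsed twice with ice-cold 0.2% BSA/0.01 M PBS pH 7.4, lysed in 1 N NaOH for 5 min and gamma counted. Triplicate; IC50 calculated.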

αvβ3 integrin receptor = αvβ3 integrin receptor (Homo sapiens, UniProt P05106+P06756); assay type: binding
Summary of the method: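 M21 cells (1×10^5/well) were placed on 0.65 µm filter plates and incubated for 2 h at 25 °C with ~30,000 cpm 125I-echistatin and 10−11 to 10−4 M test compound. The binding medium was HEPES-buffered MEM pH 7.4 with BSA and phenanthroline. Bound and free ligand were separated by vacuum filtration with two ice-cold BSA/PBS pH 7.4 rinses, and the PVDF filters were gamma counted. Triplicate; IC50 calculated.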

[1] = test system: M21 human melanoma-xenografted nude mice; conditions: mouse, in vivo; cited from earlier work

IC50 (MC1 receptor) [µM] | IC50 (αvβ3 integrin receptor) [µM] | binding affinity for αvβ3 integrin receptor (in words) (αvβ3 integrin receptor; M21 cells) | Compound | MC1 receptor binding affinity, compared with RGD-PEG2-(Arg^11)CCMSH (MC1 receptor; M21 cells) | αvβ3 integrin receptor binding affinity, compared with RGD-PEG2-(Arg^11)CCMSH (αvβ3 integrin receptor; M21 cells) | melanoma uptake relative to ^99mTc-RAD-Lys-(Arg^11)CCMSH [1] [times] | melanoma uptake relative to ^99mTc-RGD-Lys-(Arg^11)CCMSHscramble [1] [times]
0.0015 ± 0.0002 | 1.13 ± 0.026 | low micromolar range | CC(C)[C@H](NC(=O)[C@@H]1CCCN1C(=O)[C@H](CCCNC(=N)N)NC(=O)[C@H](CS)NC(=O)[C@H](Cc1c[nH]c2ccccc12)NC(=O)[C@H](CCCNC(=N)N)NC(=O)[C@@H](Cc1ccccc1)NC(=O)[C@H](Cc1c[nH]cn1)NC(=O)[C@H](CCC(=O)O)NC(=O)[C@H](CS)NC(=O)[C@H](CS)NC(=O)CCCCCCCNC(=O)[C@@H]1CC(=O)N[C@@H](CCCNC(=N)N)C(=O)NCC(=O)N[C@@H](CC(=O)O)C(=O)N[C@H](Cc2ccc(O)cc2)C(=O)N1)C(N)=O [RGD-Aoc-(Arg^11)CCMSH] (RGD[dY]D[Aoc]CCEH[dF]RWCRPV-NH2; lactam N-5) | stronger receptor binding affinity; also recorded: slightly stronger binding affinities | stronger receptor binding affinity; also recorded: slightly stronger binding affinities | – | –
– | – | – | cyclic(Arg-Gly-Asp-DTyr-Asp)-Lys-(^99mTc-[Cys^3,4,10, D-Phe^7, Arg^11]α-MSH3–13) (bicyclic or more) [^99mTc-RGD-Lys-(Arg^11)CCMSH] | – | – | 2.5 | 2.2
